Paper PMC4207554 (Drug Design, Development and Therapy, 2014)

Key:
[1] = cited from earlier work
[2] = tested on: BEL-7402 human hepatoma cells; assay: BEL-7402 human hepatoma xenograft model; assay type: in vivo, nude mice
H22 mouse hepatoma cells = assay: H22 hepatoma xenograft model; assay type: in vivo, Kun Ming (KM) mice
Summary of the method: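 Kun Ming mice (eight/group) received 2×10^5 H22 hepatoma cells sc in the right armpit. Test compound (5, 15, 45 mg/kg) or adriamycin (2 mg/kg) in HS-15/N,N-dimethylformamide (1:1 v/v) was injected ip. Mice were weighed twice weekly and killed by cervical dislocation, and tumors were weighed. Inhibition (%) = (mean control tumor weight − mean treated)/mean control × 100.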

[3] = tested on: bone marrow polychromatic erythrocytes; details: 15 mg/kg, similar experiment conditions; cited from earlier work

inhibition of body weight of mice ([2]; BEL7402 xenografts): 33.3%
inhibition of body weight of mice (H22 mouse hepatoma cells; H22 xenografts): 25.1%
SMILES: COc1cccc2c1C(=O)c1c(O)c3c(c(O)c1C2=O)C[C@@](O)(C(=O)CO)C[C@@H]3O[C@H]1C[C@H](N)[C@H](O)[C@H](C)O1 [ADM, adriamycin]
bioavailability after oral administration [1]: poor bioavailability
inhibitory rate ([2]; 2 mg/kg ip, BEL-7402 xenografts): 73.5%
changes in body weights versus vehicle group ([2]; BEL-7402 xenografts, 3 weeks): significantly reduced
inhibitory rate of cancer growth (H22 mouse hepatoma cells; 2 mg/kg ip): 51.9%
influence on body weights of mice (H22 mouse hepatoma cells; H22-bearing mice): much more loss of body weight
induction of micronuclei [3]: induce large amounts of micronuclei
